Experimental data from ChEMBL document CHEMBL1154309, “Cytotoxic diterpenoids from Croton argyrophylloides” (J Nat Prod, 2009).

How the values were obtained:
PBMC = assay: Cytotoxicity against human PBMC after 72 hrs by alamar blue assay; type: cell-based
Outline: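 PBMC isolated from heparinized blood of healthy nonsmoking donors by Ficoll-Hypaque gradient. Cells at 3 × 10^5 cells/mL in RPMI 1640 with 20% FBS, 37 °C, 5% CO2, phytohemagglutinin 3% added at the start. Compounds added after 24 h at 0.078-5 µg/mL in DMSO (final below 0.1%), exposure 72 h. Alamar Blue added for the last 24 h; absorbance read at 570 and 595 nm, expressed as % reduced versus control.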

MDA-MB-435 = assay: Cytotoxicity against human MDA-MB-435 cells after 69 hrs by MTT assay; type: functional, cell-based; conditions: MDA-MB-435, 69 h
Outline: (§1)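 Tumor lines from NCI, kept in RPMI 1640 with 10% FBS, 2 mM glutamine, penicillin/streptomycin, 37 °C, 5% CO2. Seeded at 0.7 × 10^5 cells/well (adherent) or 0.3 × 10^6 cells/well (suspension). Compounds at 0.078-5 µg/mL in DMSO (final below 0.1%), 69 h, then MTT 0.5 mg/mL for 3 h. Formazan dissolved in DMSO, A595. Triplicates; IC50 by nonlinear regression.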

HL-60 = assay: Cytotoxicity against human HL60 cells after 69 hrs by MTT assay; type: functional, cell-based; conditions: HL-60, 69 h; outline: as §1
SF-295 = assay: Cytotoxicity against human SF295 cells after 69 hrs by MTT assay; type: functional, cell-based; conditions: SF-295, 69 h; outline: as §1
[1] = Hemolytic activity in mouse erythrocytes at 200 ug/ml after 1 hr by spectrophotometer; type: ADME, cell-based; conditions: erythrocyte
Outline: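 Mouse erythrocytes as a 2% suspension in 0.85% NaCl with 10 mM CaCl2. Compounds tested at 0.78-200 µg/mL; 1% DMSO served as negative control and 0.2% Triton X-100 set 100% hemolysis. After 1 h at room temperature and centrifugation, released hemoglobin in the supernatant measured at 540 nm absorbance.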

HCT-8 = assay: Cytotoxicity against human HCT8 cells after 69 hrs by MTT assay; type: functional, cell-based; conditions: HCT-8, 69 h; outline: as §1

| Compound | IC50 (PBMC) | IC50 (MDA-MB-435) | IC50 (HL-60) | IC50 (SF-295) | Activity [1] | IC50 (HCT-8) |
| --- | --- | --- | --- | --- | --- | --- |
| C=C1C(=O)[C@@]23CC[C@H]4[C@@](C)(CCC[C@]4(C)C(=O)O)[C@@H]2CC[C@@H]1C3 | > 10 µM | 4.2 µM | 2 µM | 3.7 µM | Not Active | 1.5 µM |
| C=C1C(=O)O[C@@]23CC[C@H]4[C@@](C)(CCC[C@]4(C)C(=O)O)[C@@H]2CC[C@@H]1C3 (relative stereo) | > 10 µM | > 10 µM | 8.2 µM | > 10 µM | Not Active | 5.2 µM |
| C=C(C(=O)OC)C1C[C@H](OC(C)=O)C2=C(CC[C@@H]3[C@@](C)(C(=O)OC)C(=O)CC[C@@]23C)[C@@H]1OC(C)=O (relative stereo) [ABIETANE] | > 10 µM | > 10 µM | > 10 µM | > 10 µM | Not Active | > 10 µM |
| COc1cccc2c1C(=O)c1c(O)c3c(c(O)c1C2=O)C[C@@](O)(C(=O)CO)C[C@@H]3O[C@H]1C[C@H](N)[C@H](O)[C@H](C)O1 [DOXORUBICIN] | 0.5 µM | 1.67 µM | 0.05 µM | 0.37 µM |  | 0.09 µM |
